pIC50: −log10 of the molar value. Activity calls are given as the source filed them. The rule behind the calls is not given here.
Assays:
[1] = species: Rattus norvegicus; test: Inhibition of rat liver microsomal Steroid 5-alpha-reductase at 5 uM after 30 mins by scintillation counting
Outline: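 Rat liver microsomal 5α-reductase (types 1 and 2) was incubated with 35 nM [³H]testosterone, 1.0 mM NADPH, 1 mM DTT and 40 mM potassium phosphate pH 6.5. Steroids were separated by TLC and the spots extracted with ethyl acetate for scintillation counting. Percent inhibition was taken at a single fixed test concentration.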

[2] = Inhibition of rat liver microsomal Steroid 5-alpha-reductase after 30 mins by scintillation counting
Outline: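 Rat liver microsomes containing both type 1 and type 2 5α-reductase. [³H]T and [³H]DHT spots were separated by TLC, cut out and extracted with ethyl acetate, then counted by liquid scintillation.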

[3] = system: PC-3; test: Anticancer activity against human PC3 cells xenografted in sc dosed SCID mouse assessed as inhibition of tumor growth at 20 mg/kg, ip qd for 14 days; type: functional
Outline: (§1)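 PC-3 xenografts in SCID mice; calipers tracked tumor volume once palpable, and dosing began at an average volume of ~50–100 mm³. Groups of 5 mice received one intraperitoneal dose daily for 14 days, formulated in 15% PEG 400, 5% EtOH and 80% H₂O, alongside a vehicle-only group. Tumor size and body weight were recorded every two days for 28 days; tumor size given as mean ± S.E.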

[4] = system: PC-3; test: Anticancer activity against human PC3 cells xenografted in sc dosed SCID mouse assessed as inhibition of tumor growth at 80 mg/kg, ip qd for 14 days; type: functional; conditions: PC-3, sc, 336 h; outline: as §1

Row | SMILES | inhibition [1] | pIC50 [2] | other results
1 | CC(=O)Oc1cc(OC(C)=O)c2c(c1)O[C@H](c1cc(OC(C)=O)c(OC(C)=O)c(OC(C)=O)c1)[C@H](OC(=O)c1cc(OC(C)=O)c(OC(C)=O)c(OC(C)=O)c1)C2 | 0.5% |  | 
2 | Cc1ccc(C(=O)O[C@@H]2Cc3c(O)cc(O)cc3O[C@@H]2c2cc(O)c(O)c(O)c2)cc1 |  | 5.88 | 
3 | CC(=O)O[C@@H]1Cc2c(O)cc(O)cc2O[C@@H]1c1cc(O)c(O)c(O)c1 | 3% |  | 
4 | C#CCCCC(=O)O[C@@H]1Cc2c(O)cc(O)cc2O[C@@H]1c1cc(O)c(O)c(O)c1 | 48.8% |  | 
5 | CCCCCCCC/C=C\CCCCCCCC(=O)O[C@@H]1Cc2c(O)cc(O)cc2O[C@@H]1c1cc(O)c(O)c(O)c1 |  | 6.13 | 
6 | CC(C)=CC(=O)O[C@@H]1Cc2c(O)cc(O)cc2O[C@@H]1c1cc(O)c(O)c(O)c1 | 36% |  | 
7 | CCCCCCCC(=O)O[C@@H]1Cc2c(O)cc(O)cc2O[C@@H]1c1cc(O)c(O)c(O)c1 | 49.3% |  | 
8 | CC(C)(C)C1CCC(C(=O)O[C@@H]2Cc3c(O)cc(O)cc3O[C@@H]2c2cc(O)c(O)c(O)c2)CC1 (some centres not stated) |  | 5.92 | 
9 | CCCCCCCCCCCCCCCCCCCC(=O)O[C@@H]1Cc2c(O)cc(O)cc2O[C@@H]1c1cc(O)c(O)c(O)c1 | 47.9% |  | 
10 | C/C=C(\C)C(=O)O[C@@H]1Cc2c(O)cc(O)cc2O[C@@H]1c1cc(O)c(O)c(O)c1 | 29.1% |  | 
11 | CCCC(=O)O[C@@H]1Cc2c(O)cc(O)cc2O[C@@H]1c1cc(O)c(O)c(O)c1 | 35% |  | 
12 | CCCCCC(=O)O[C@@H]1Cc2c(O)cc(O)cc2O[C@@H]1c1cc(O)c(O)c(O)c1 | 46% |  | 
13 | CCCCCCCCCCCCCCCCCCCCCC(=O)O[C@@H]1Cc2c(O)cc(O)cc2O[C@@H]1c1cc(O)c(O)c(O)c1 | 28.3% |  | 
14 | CCCCCCCCCCCCCCCC(=O)O[C@@H]1Cc2c(O)cc(O)cc2O[C@@H]1c1cc(O)c(O)c(O)c1 |  | 6.28 | 
15 | CC1=C(/C=C/C(C)=C/C=C/C(C)=C/C(=O)O[C@@H]2Cc3c(O)cc(O)cc3O[C@@H]2c2cc(O)c(O)c(O)c2)C(C)(C)CCC1 |  | 6.12 | 
16 | CCCCCCCCCC(=O)O[C@@H]1Cc2c(O)cc(O)cc2O[C@@H]1c1cc(O)c(O)c(O)c1 |  | 5.53 | 
17 | O=C(O[C@@H]1Cc2c(O)cc(O)cc2O[C@@H]1c1cc(O)c(O)c(O)c1)c1ccc(Cl)cc1 |  | 5.80 | 
18 | CCCCCCCCCCCC(=O)O[C@@H]1Cc2c(O)cc(O)cc2O[C@@H]1c1cc(O)c(O)c(O)c1 |  | 6.11 | 
19 | O=C(Nc1ccc2ccccc2c1)O[C@@H]1Cc2c(O)cc(O)cc2O[C@@H]1c1cc(O)c(O)c(O)c1 | 28.7% |  | 
20 | CCCCCCCCCCCCCC(=O)O[C@@H]1Cc2c(O)cc(O)cc2O[C@@H]1c1cc(O)c(O)c(O)c1 |  | 6.22 | 
21 | CCCCCCCCCCCCCCCCCC(=O)O[C@@H]1Cc2c(O)cc(O)cc2O[C@@H]1c1cc(O)c(O)c(O)c1 |  | 6.14 | 
22 | CC/C=C\C/C=C\C/C=C\CCCCCCCC(=O)O[C@@H]1Cc2c(O)cc(O)cc2O[C@@H]1c1cc(O)c(O)c(O)c1 |  | 6.11 | 
23 | COc1cc(OC)c2c(c1)O[C@H](c1cc(OC)c(OC)c(OC)c1)[C@H](OC(=O)c1cc(OC)c(OC)c(OC)c1)C2 | 8.4% |  | 
24 | O=C(O[C@@H]1Cc2c(O)cc(O)cc2O[C@@H]1c1cc(O)c(O)c(O)c1)c1cc(O)c(O)c(O)c1 [EPIGALOCATECHIN GALLATE] |  | 5.20 | inhibition [3]: inactive; inhibition in vivo at 80 mg/kg [4]: 32%
25 | Cc1ccc(NC(=O)O[C@@H]2Cc3c(O)cc(O)cc3O[C@@H]2c2cc(O)c(O)c(O)c2)cc1 | 0.8% |  | 
26 | O=C(Nc1ccc(Cl)cc1)O[C@@H]1Cc2c(O)cc(O)cc2O[C@@H]1c1cc(O)c(O)c(O)c1 | 19.1% |  | 
27 | CCCCCC/C=C\CCCCCCCC(=O)O[C@@H]1Cc2c(O)cc(O)cc2O[C@@H]1c1cc(O)c(O)c(O)c1 |  | 6.32 | inhibition in vivo at 20 mg/kg ([3]; PC-3, sc, 336 h, route subcutaneous): 38%
28 | CC(C)=CCC/C(C)=C/C(=O)O[C@@H]1Cc2c(O)cc(O)cc2O[C@@H]1c1cc(O)c(O)c(O)c1 |  | 5.65 | 
29 | CCCCCCC/C=C/C(=O)O[C@@H]1Cc2c(O)cc(O)cc2O[C@@H]1c1cc(O)c(O)c(O)c1 |  | 5.61 | 

Source: ChEMBL document CHEMBL1629427, “Synthesis and structure-activity relationship of 3-O-acylated (-)-epigallocatechins as 5α-reductase inhibitors” (Eur J Med Chem, 2010)
